ChEMBL document CHEMBL4017520, “Discovery, Structure-Activity Relationship, and Antiparkinsonian Effect of a Potent and Brain-Penetrant Chemical Series of Positive Allosteric Modulators of Metabotropic Glutamate Receptor 4” (J Med Chem, 2017)
Converted amounts (≈) assume the structure as drawn. The source made the active and inactive calls. The rule behind the calls is not given here.

Assays:
[1] = molecular target: Metabotropic glutamate receptor 4 (Homo sapiens, UniProt Q14833); test: Positive allosteric modulation of recombinant human mGlu4 receptor expressed in HEK293 cells co-expressing Gi/Gq assessed as increase in glutamate-induced calcium flux preincubated for 10 mins followed by glutamate addition measured for 3 mins by Fluo4-AM dye based fluorescence assay; format: functional, cell-based
Chain of Metabotropic glutamate receptor 4 (Q14833 whole entry): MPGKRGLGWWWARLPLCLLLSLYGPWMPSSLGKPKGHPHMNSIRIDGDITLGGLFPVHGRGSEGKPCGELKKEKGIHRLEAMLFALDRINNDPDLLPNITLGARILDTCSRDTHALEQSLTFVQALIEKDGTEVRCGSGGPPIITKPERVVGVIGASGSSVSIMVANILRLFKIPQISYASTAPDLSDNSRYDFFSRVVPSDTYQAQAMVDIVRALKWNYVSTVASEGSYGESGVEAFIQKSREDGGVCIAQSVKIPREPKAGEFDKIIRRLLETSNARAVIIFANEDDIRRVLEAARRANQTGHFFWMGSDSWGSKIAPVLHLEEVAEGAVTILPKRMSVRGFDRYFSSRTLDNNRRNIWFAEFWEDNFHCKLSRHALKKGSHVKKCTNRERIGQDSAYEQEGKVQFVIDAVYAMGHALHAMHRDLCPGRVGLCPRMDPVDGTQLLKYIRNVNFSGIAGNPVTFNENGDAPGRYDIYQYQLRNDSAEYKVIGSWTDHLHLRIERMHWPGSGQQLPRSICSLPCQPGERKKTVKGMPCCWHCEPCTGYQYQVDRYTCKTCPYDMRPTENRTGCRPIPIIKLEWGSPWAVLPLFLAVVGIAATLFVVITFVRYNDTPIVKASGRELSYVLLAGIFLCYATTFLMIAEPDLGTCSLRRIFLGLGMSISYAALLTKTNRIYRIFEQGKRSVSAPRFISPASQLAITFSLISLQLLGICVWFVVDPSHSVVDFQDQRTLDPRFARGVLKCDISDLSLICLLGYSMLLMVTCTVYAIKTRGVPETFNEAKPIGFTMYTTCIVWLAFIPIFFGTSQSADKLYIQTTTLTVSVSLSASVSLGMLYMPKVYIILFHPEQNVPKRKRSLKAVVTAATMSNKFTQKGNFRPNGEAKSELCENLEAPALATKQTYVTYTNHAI

[2] = Drug uptake in Sprague-Dawley rat brain at 10 mg/kg, po after 60 mins post dose administered as single dose by LC-MS/MS analysis; format: ADME, organism-based; settings: read-out: Drug uptake
Procedure, shortened: (§1)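 Rats given a single oral dose of 10 mg/kg. Brain concentrations were measured at 30, 60 and 90 min postdose, and brain AUC0–inf was determined. Values are the mean of three rats. Lower limit of quantification was 1 ng/mL.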

[3] = Drug uptake in Sprague-Dawley rat brain at 10 mg/kg, po after 30 mins post dose administered as single dose by LC-MS/MS analysis; format: ADME, organism-based; settings: read-out: Drug uptake
Procedure, shortened: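 Rats given a single oral dose of 10 mg/kg. The first plasma sample was taken at 15 min, and sampling continued to 24 h postdose. Brain was sampled at 30 min. Values are the mean (±SEM) of 3 rats.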

[4] = Thermodynamic solubility of the compound in water; format: physicochemical; settings: read-out: Therm_solubility
Procedure, shortened: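 Thermodynamic solubility measured in milli-Q water.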

[5] = molecular target: Metabotropic glutamate receptor 1 (Homo sapiens) (UniProt Q13255); test: Negative allosteric modulation of human mGlu1 receptor expressed in HEK293 cells co-expressing Gi/Gq assessed as reduction in EC20/EC80 glutamate-induced intracellular calcium level preincubated for 10 mins followed by glutamate addition measured for 3 mins by Fluo4-AM dye based fluorescence assay; format: functional, cell-based
Chain of Metabotropic glutamate receptor 1 (Homo sapiens) (Q13255 19-1194 limits assumed): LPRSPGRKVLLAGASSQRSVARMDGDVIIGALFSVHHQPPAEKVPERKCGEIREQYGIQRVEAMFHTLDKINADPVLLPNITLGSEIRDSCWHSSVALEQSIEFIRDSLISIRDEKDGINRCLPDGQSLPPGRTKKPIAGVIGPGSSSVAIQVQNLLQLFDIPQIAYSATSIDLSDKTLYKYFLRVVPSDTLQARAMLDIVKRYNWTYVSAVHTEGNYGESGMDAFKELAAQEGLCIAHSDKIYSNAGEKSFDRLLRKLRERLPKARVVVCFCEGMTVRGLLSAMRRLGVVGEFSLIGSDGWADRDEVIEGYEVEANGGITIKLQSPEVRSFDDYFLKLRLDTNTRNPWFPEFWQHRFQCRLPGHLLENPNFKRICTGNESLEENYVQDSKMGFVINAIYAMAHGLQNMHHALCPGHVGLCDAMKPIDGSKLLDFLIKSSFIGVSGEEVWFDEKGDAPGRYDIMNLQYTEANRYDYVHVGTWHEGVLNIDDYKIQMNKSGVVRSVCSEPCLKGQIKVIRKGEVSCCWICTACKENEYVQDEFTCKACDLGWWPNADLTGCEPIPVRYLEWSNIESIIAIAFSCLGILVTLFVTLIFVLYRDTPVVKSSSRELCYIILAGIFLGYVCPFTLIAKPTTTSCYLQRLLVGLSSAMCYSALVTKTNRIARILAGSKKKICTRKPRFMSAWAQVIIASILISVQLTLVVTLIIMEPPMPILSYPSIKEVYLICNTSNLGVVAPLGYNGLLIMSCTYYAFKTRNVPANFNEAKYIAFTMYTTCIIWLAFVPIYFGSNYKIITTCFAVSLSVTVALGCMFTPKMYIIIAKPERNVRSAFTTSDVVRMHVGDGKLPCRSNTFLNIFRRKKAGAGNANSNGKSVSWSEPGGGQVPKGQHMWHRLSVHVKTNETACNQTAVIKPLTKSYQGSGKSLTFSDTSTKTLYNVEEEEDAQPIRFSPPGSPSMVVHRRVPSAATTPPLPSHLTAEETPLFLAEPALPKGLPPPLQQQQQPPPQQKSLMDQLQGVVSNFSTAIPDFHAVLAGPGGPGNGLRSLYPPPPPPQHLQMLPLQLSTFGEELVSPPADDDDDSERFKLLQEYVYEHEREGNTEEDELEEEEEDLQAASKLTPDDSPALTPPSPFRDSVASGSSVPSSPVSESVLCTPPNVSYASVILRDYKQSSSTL
Procedure, shortened: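 HEK-293 cells transiently expressing human mGluR1 with a Gα15, Gqi9 or GqTOP G protein for calcium read-out; Fluo4-AM loaded. Compound added 10 min, then EC80 glutamate, fluorescence recorded 3 min; concentration–response over 20 concentrations, duplicate, three independent experiments.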

[6] = Drug uptake in Sprague-Dawley rat brain at 10 mg/kg, po after 90 mins post dose administered as single dose by LC-MS/MS analysis; format: ADME, organism-based; settings: read-out: Drug uptake; procedure, shortened: as §1

## O/N=c1\cc(-c2cc3ccccc3cn2)oc2c(Cl)cccc12
[1]; hek293
  EC50: Not Active

## O/N=c1\cc(-c2cc3sccc3cn2)oc2ccc(NC3CCN(c4ccncn4)CC3)cc12
[1]; read-out: EC50
  EC50: 53 nM
[2]
  concentration at 1 h: < 1 ng/g

## CON=c1cc(-c2cc3ccccc3cn2)oc2ccccc12
[1]; hek293
  EC50: Not Active

## Cc1c(-c2cc3ccccc3cn2)oc2ccccc2/c1=N/O
[1]; hek293
  EC50: Not Active

## O/N=c1\cc(-c2ccc3ccccc3c2)oc2ccccc12
[1]; hek293
  EC50: Not Active

## CC(=O)N1CCC(Oc2ccc3oc(-c4cc5cccn5cn4)c/c(=N\O)c3c2)CC1
[1]; read-out: EC50
  EC50: 10 nM
[3]
  concentration at 0.5 h: 24.1 ng/g
[2]
  concentration at 1 h: 12.1 ng/g

## CN(C)C1CCN(CCOc2ccc3oc(-c4cc5cccn5cn4)c/c(=N\O)c3c2)CC1
[1]; read-out: EC50
  EC50: 165 nM
[3]
  concentration at 0.5 h: 2.8 ng/g
[2]
  concentration at 1 h: 2.9 ng/g

## O/N=c1\cc(-c2cc3ccccc3o2)oc2ccccc12
[1]; read-out: EC50
  EC50: > 30000 nM

## COc1ccc2/c(=N/O)cc(-c3cc4ccccc4cn3)oc2c1
[1]; read-out: EC50
  EC50: 1160 nM

## O/N=c1\cc(-c2cc3sccc3cn2)oc2ccccc12
[1]; read-out: EC50
  EC50: 200 nM

## COCCOc1ccc2oc(-c3cc4ccccc4cn3)c/c(=N\O)c2c1
[1]; read-out: EC50
  EC50: 750 nM

## Cc1ccc2oc(-c3cc4ccccc4cn3)c/c(=N\O)c2c1
[1]; read-out: EC50
  EC50: 980 nM

## O/N=c1\cc(-c2cc3sccc3cn2)oc2ccc(O[C@@H]3CCN(c4ccncn4)C3)cc12
[1]; read-out: EC50
  EC50: 17 nM
[3]
  concentration at 0.5 h: 20 ng/g
[2]
  concentration at 1 h: 9.5 ng/g

## Cn1c(-c2c/c(=N\O)c3ccccc3o2)cc2ccccc21
[1]; hek293
  EC50: Not Active

## COCCOc1ccc2/c(=N/O)cc(-c3cc4ccccc4cn3)oc2c1
[1]; read-out: EC50
  EC50: 3010 nM

## O/N=c1\cc(-c2cc3ccccc3[nH]2)oc2ccccc12
[1]; read-out: EC50
  EC50: > 30000 nM

## CN(C)C(=O)N1CC(Oc2ccc3oc(-c4cc5cccn5cn4)c/c(=N\O)c3c2)C1
[1]; read-out: EC50
  EC50: 35 nM
[3]
  concentration at 0.5 h: 25.5 ng/g
[2]
  concentration at 1 h: 8.8 ng/g

## O/N=c1\cc(-c2cnc3ccccc3n2)oc2ccccc12
[1]; hek293
  EC50: Not Active

## CN1CCN(CCOc2ccc3oc(-c4cc5cccn5cn4)c/c(=N\O)c3c2)CC1
[1]; read-out: EC50
  EC50: 1710 nM

## O=c1cc(-c2cc3ccccc3cn2)oc2ccccc12
[1]; hek293
  EC50: Not Active

## COCCOc1ccc2oc(-c3cc4cccn4cn3)c/c(=N\O)c2c1
[1]; read-out: EC50
  EC50: 160 nM
[4]
  solubility thermodynamic: 16.3 µM (≈ 5.73 µg/mL)

## O/N=c1\cc(-c2cc3cnccc3cn2)oc2ccccc12
[1]; read-out: EC50
  EC50: 1270 nM

## O=C(Nc1ccccc1)[C@]12C[C@H]1/C(=N\O)c1ccccc1O2
[5]
  Activity: Active

## O/N=c1\cc(-c2cc3cccn3cn2)oc2ccccc12
[1]; read-out: EC50
  EC50: 110 nM
[4]
  solubility thermodynamic: 0.2 µM (≈ 0.0555 µg/mL)

## Cl.O/N=c1\cc(-c2cc3cccn3cn2)oc2ccc(OCCN3CCOCC3)cc12
[4]
  solubility thermodynamic: 10600 µM

## Cc1cc(C)n2cnc(-c3c/c(=N\O)c4ccccc4o3)cc12
[1]; hek293
  EC50: Not Active

## Cc1cc(CCCOc2ccc3oc(-c4cc5cccn5cn4)c/c(=N\O)c3c2)ccn1
[1]; read-out: EC50
  EC50: 19 nM
[3]
  concentration at 0.5 h: 77.3 ng/g
[2]
  concentration at 1 h: 82.5 ng/g

## CN1CCN(CCOc2ccc3oc(-c4cc5ccccc5cn4)c/c(=N\O)c3c2)CC1
[1]; read-out: EC50
  EC50: 9840 nM

## O/N=c1\cc(-c2cc3cc[nH]c3cn2)oc2ccccc12
[1]; read-out: EC50
  EC50: 50 nM

## O/N=c1\cc(-c2cn3cccc3cn2)oc2ccccc12
[1]; read-out: EC50
  EC50: 280 nM

## O/N=c1\cc(-c2cc3sccc3cn2)oc2ccc(CCCN3CCC(F)(F)C3)cc12
[6]
  concentration at 1.5 h: 137 ng/g
[1]; read-out: EC50
  EC50: 25 nM
[3]
  concentration at 0.5 h: 275 ng/g
[2]
  concentration at 1 h: 197 ng/g

## O/N=c1\cc(-c2ccn3ccnc3c2)oc2ccccc12
[1]; hek293
  EC50: Not Active

## CC(=O)N1CCC(COc2ccc3oc(-c4cc5sccc5cn4)c/c(=N\O)c3c2)CC1
[1]; read-out: EC50
  EC50: 6 nM
[3]
  concentration at 0.5 h: 10.7 ng/g
[2]
  concentration at 1 h: 6.5 ng/g

## O/N=c1\cc(-c2cnc3ccccc3c2)oc2ccccc12
[1]; read-out: EC50
  EC50: 3960 nM

## O/N=c1\cc(-c2ccc3ncccc3c2)oc2ccccc12
[1]; read-out: EC50
  EC50: 6990 nM

## O/N=c1\cc(-c2cc3ccccc3cn2)oc2ccc(OC(F)(F)F)cc12
[1]; read-out: EC50
  EC50: 1630 nM

## O/N=c1\cc(-c2cc3sccc3cn2)oc2ccc(OCCN3CCOCC3)cc12
[6]
  concentration at 1.5 h: 281 ng/g
[1]; read-out: EC50
  EC50: 35 nM
[3]
  concentration at 0.5 h: 408 ng/g
[2]
  concentration at 1 h: 521 ng/g

## CC(=O)N1CC(Oc2ccc3oc(-c4cc5sccc5cn4)c/c(=N\O)c3c2)C1
[1]; read-out: EC50
  EC50: 53 nM
[3]
  concentration at 0.5 h: < 1 ng/g
[2]
  concentration at 1 h: < 1 ng/g

## O/N=c1\cc(-c2ccc3ccccc3n2)oc2ccccc12
[1]; hek293
  EC50: Not Active

## O/N=c1\cc(-c2cc3ccccc3cn2)oc2ccc(Br)cc12
[1]; read-out: EC50
  EC50: 690 nM

## Cc1ncccc1N1CCC(Cc2ccc3oc(-c4cc5sccc5cn4)c/c(=N\O)c3c2)CC1
[1]; read-out: EC50
  EC50: 4 nM
[3]
  concentration at 0.5 h: 7.4 ng/g
[2]
  concentration at 1 h: < 1 ng/g

## CN1CCN(CCCNc2ccc3oc(-c4cc5ccccc5cn4)c/c(=N\O)c3c2)CC1
[1]; read-out: EC50
  EC50: 5260 nM

## O/N=c1\cc(-c2cc3cccn3cn2)oc2ccc(OCCCc3cccnc3)cc12
[1]; read-out: EC50
  EC50: 50 nM
[3]
  concentration at 0.5 h: 3.4 ng/g
[2]
  concentration at 1 h: 2.3 ng/g

## O/N=c1\cc(-c2cc3sccc3cn2)oc2ccc(OC3CN(c4cccnc4)C3)cc12
[1]; read-out: EC50
  EC50: 4 nM
[3]
  concentration at 0.5 h: 33.4 ng/g
[2]
  concentration at 1 h: 26.7 ng/g

## O/N=c1\cc(-c2cc3sccc3cn2)oc2ccc(CCCN3CCC(F)(F)CC3)cc12
[6]
  concentration at 1.5 h: 100 ng/g
[1]; read-out: EC50
  EC50: 106 nM
[3]
  concentration at 0.5 h: 157 ng/g
[2]
  concentration at 1 h: 201 ng/g

## O/N=c1\cc(-c2cc3ccccc3cn2)oc2ccccc12
[1]; read-out: EC50
  EC50: 310 nM

## CN1CCCC12CCN(CCOc1ccc3oc(-c4cc5sccc5cn4)c/c(=N\O)c3c1)CC2
[1]; read-out: EC50
  EC50: 60 nM
[3]
  concentration at 0.5 h: < 1 ng/g
[2]
  concentration at 1 h: < 1 ng/g

## O/N=c1\cc(-c2cc3cccn3cn2)oc2ccc(OCCN3CCC(F)(F)CC3)cc12
[1]; read-out: EC50
  EC50: 150 nM

## O/N=c1\cc(/C=C/c2ccccc2)oc2ccccc12
[1]; read-out: EC50
  EC50: 14200 nM

## O/N=c1\cc(-c2cc3ccccc3cn2)oc2cc(Br)ccc12
[1]; read-out: EC50
  EC50: 1720 nM

## O/N=c1\cc(-c2cc3sccc3cn2)oc2ccc(OCCN3CCC(F)(F)CC3)cc12
[6]
  concentration at 1.5 h: 194 ng/g
[1]; read-out: EC50
  EC50: 90 nM
[3]
  concentration at 0.5 h: 239 ng/g
[2]
  concentration at 1 h: 207 ng/g

## O/N=c1\cc(-c2cc3ccccc3s2)oc2ccccc12
[1]; hek293
  EC50: Not Active

## O/N=c1\cc(-c2cc3ccsc3cn2)oc2ccccc12
[1]; read-out: EC50
  EC50: 130 nM

## O/N=c1\cc(-c2cc3cccn3cn2)oc2ccc(OCCN3CCCC3)cc12
[1]; read-out: EC50
  EC50: 2340 nM

## O/N=c1\cc(-c2cc3ncccc3cn2)oc2ccccc12
[1]; read-out: EC50
  EC50: 240 nM

## O/N=c1\cc(-c2cc3ccccc3cn2)oc2ccc(C(F)(F)F)cc12
[1]; read-out: EC50
  EC50: 2470 nM

## Cn1ccc2cc(-c3c/c(=N\O)c4ccccc4o3)ncc21
[1]; read-out: EC50
  EC50: 860 nM

## O/N=c1\cc(-c2cc3ccccc3cn2)oc2cc(CCc3ccccc3)ccc12
[1]; read-out: EC50
  EC50: 1740 nM

## O/N=c1\cc(-c2cc3ccccc3cn2)oc2ccc(C3CC3)cc12
[1]; read-out: EC50
  EC50: 1010 nM

## COc1ccc2oc(-c3cc4ccccc4cn3)c/c(=N\O)c2c1
[1]; read-out: EC50
  EC50: 1390 nM
